Test results from ChEMBL document CHEMBL1152689, “Synthesis, tautomerism, and antimicrobial, anti-HCV, anti-SSPE, antioxidant, and antitumor activities of arylazobenzosuberones” (Bioorg Med Chem, 2009).
In brackets after ≈: the same amount, converted by molar mass. Activity calls are given as the source filed them. No cut-off for these calls is given here.

What was measured:
[1] = system: Penicillium italicum; experiment: Antimicrobial activity against Penicillium italicum at 5 ug/mL by agar diffusion method; assay type: functional; conditions: read-out: IZ
[2] = system: Syncephalastrum racemosum; experiment: Antimicrobial activity against Syncephalastrum racemosum at 5 ug/mL by agar diffusion method; assay type: functional; conditions: read-out: IZ
[3] = system: Candida albicans; experiment: Antimicrobial activity against Candida albicans at 5 ug/mL by agar diffusion method; assay type: functional; conditions: read-out: IZ
[4] = system: Staphylococcus aureus; experiment: Antimicrobial activity against Staphylococcus aureus at 5 ug/mL by agar diffusion method; assay type: functional; conditions: read-out: IZ
[5] = system: Pseudomonas aeruginosa; experiment: Antimicrobial activity against Pseudomonas aeruginosa at 5 ug/mL by agar diffusion method; assay type: functional; conditions: read-out: IZ
[6] = system: Bacillus subtilis; experiment: Antimicrobial activity against Bacillus subtilis at 5 ug/mL by agar diffusion method; assay type: functional; conditions: read-out: IZ
[7] = system: Escherichia coli; experiment: Antimicrobial activity against Escherichia coli at 5 ug/mL by agar diffusion method; assay type: functional; conditions: read-out: IZ
[8] = system: Aspergillus fumigatus; experiment: Antimicrobial activity against Aspergillus fumigatus at 2.5 ug/mL by agar diffusion method; assay type: functional; conditions: read-out: IZ
[9] = system: Penicillium italicum; experiment: Antimicrobial activity against Penicillium italicum at 2.5 ug/mL by agar diffusion method; assay type: functional; conditions: read-out: IZ
[10] = system: Syncephalastrum racemosum; experiment: Antimicrobial activity against Syncephalastrum racemosum at 2.5 ug/mL by agar diffusion method; assay type: functional; conditions: read-out: IZ
[11] = system: Candida albicans; experiment: Antimicrobial activity against Candida albicans at 2.5 ug/mL by agar diffusion method; assay type: functional; conditions: read-out: IZ
[12] = system: Staphylococcus aureus; experiment: Antimicrobial activity against Staphylococcus aureus at 2.5 ug/mL by agar diffusion method; assay type: functional; conditions: read-out: IZ
[13] = system: Pseudomonas aeruginosa; experiment: Antimicrobial activity against Pseudomonas aeruginosa at 2.5 ug/mL by agar diffusion method; assay type: functional; conditions: read-out: IZ
[14] = system: Bacillus subtilis; experiment: Antimicrobial activity against Bacillus subtilis at 2.5 ug/mL by agar diffusion method; assay type: functional; conditions: read-out: IZ
[15] = system: Escherichia coli; experiment: Antimicrobial activity against Escherichia coli at 2.5 ug/mL by agar diffusion method; assay type: functional; conditions: read-out: IZ
[16] = system: Aspergillus fumigatus; experiment: Antimicrobial activity against Aspergillus fumigatus at 1.25 ug/mL by agar diffusion method; assay type: functional; conditions: read-out: IZ
[17] = system: Penicillium italicum; experiment: Antimicrobial activity against Penicillium italicum at 1.25 ug/mL by agar diffusion method; assay type: functional; conditions: read-out: IZ
[18] = system: Syncephalastrum racemosum; experiment: Antimicrobial activity against Syncephalastrum racemosum at 1.25 ug/mL by agar diffusion method; assay type: functional; conditions: read-out: IZ
[19] = system: Candida albicans; experiment: Antimicrobial activity against Candida albicans at 1.25 ug/mL by agar diffusion method; assay type: functional; conditions: read-out: IZ
[20] = system: Staphylococcus aureus; experiment: Antimicrobial activity against Staphylococcus aureus at 1.25 ug/mL by agar diffusion method; assay type: functional; conditions: read-out: IZ
[21] = system: Pseudomonas aeruginosa; experiment: Antimicrobial activity against Pseudomonas aeruginosa at 1.25 ug/mL by agar diffusion method; assay type: functional; conditions: read-out: IZ
[22] = system: Bacillus subtilis; experiment: Antimicrobial activity against Bacillus subtilis at 1.25 ug/mL by agar diffusion method; assay type: functional; conditions: read-out: IZ
[23] = system: Escherichia coli; experiment: Antimicrobial activity against Escherichia coli at 1.25 ug/mL by agar diffusion method; assay type: functional; conditions: read-out: IZ
[24] = system: Hepatitis C virus; experiment: Antiviral activity against HCV by cell based replicon assay; assay type: functional, Hepacivirus hominis
How it was run: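 HCV replicon cells plated at 1×10^4 per well. Next day incubated at 37 °C with serially diluted compound in DMEM with 2% FBS and 0.5% DMSO. HCV RNA copy number measured by quantitative RT-PCR on total cellular RNA. Each point is the average of five replicates. Cytotoxicity measured by MTS in parallel.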

[25] = system: Measles morbillivirus; experiment: Antiviral activity against Measles virus infected in intracranially dosed hamster assessed as inhibition of subacute sclerosing panencephalitis; assay type: functional
How it was run: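 Hamsters under ether anesthesia injected intracranially, into the subarachnoid space at 2 mm depth, at 5, 10 and 20 mg/kg/day for 10 days. Four animals per group sacrificed on days 1–20. Brains homogenized in PBS and centrifuged, supernatant deproteinized with ethanol, then MIC in brain tissue determined by HPLC and bioassay.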

[26] = system: Radical scavenging activity; experiment: Antioxidant activity assessed as DPPH free radical scavenging activity by measuring reduction in DPPH absorbance by ELISA relative to untreated control; assay type: functional; design: concentration or dose not given beside the values
How it was run: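 Test compounds dissolved in DMSO, ascorbic acid standard in water, both serially diluted. 10 µl sample added to 90 µl of 100 µM DPPH in methanol and kept in the dark at 37 °C for 30 min. Absorbance read at 515 nm. Blank is DMSO plus DPPH. % reduction = (A_B − A_A)/A_B × 100. Run in triplicate.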

[27] = Antioxidant activity assessed as inhibition of peroxynitrite-mediated 3-nitrotyrosine formation by HPLC; assay type: functional
How it was run: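 Tyrosine and peroxynitrite, each 100 µM, reacted with compound at 0–300 µM in 100 mM phosphate buffer pH 7.4 at 37 °C for 15 min. Peroxynitrite made from acidified H2O2 plus KNO2, quenched with NaOH, and kept on ice no longer than 30 min before use.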

[28] = system: MC-38; experiment: Antitumor activity against mouse Colon 38 cells implanted in iv dosed C57BL/6 mouse administered as single dose; assay type: functional, organism-based
How it was run: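 Female C57BL/6 mice, 6 weeks old, given about 30 mg Colon 38 tumor tissue s.c. in the flank. Randomized into groups of n = 5 when tumors reached about 300 mm3 (day 1). Compound in 5% glucose given as a single iv tail-vein dose on day 1; controls received 5% glucose. Tumor volume = (length × width²)/2 and body weight tracked.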

[29] = molecular target: DNA topoisomerase 2-alpha (Mus musculus) (UniProt Q01320); experiment: Inhibition of topoisomerase 2 from mouse P388 cells assessed as relaxation of pBR322 DNA by agarose gel electrophoresis relative to etoposide; assay type: cell-based
Sequence of DNA topoisomerase 2-alpha (Mus musculus) (Q01320 whole entry): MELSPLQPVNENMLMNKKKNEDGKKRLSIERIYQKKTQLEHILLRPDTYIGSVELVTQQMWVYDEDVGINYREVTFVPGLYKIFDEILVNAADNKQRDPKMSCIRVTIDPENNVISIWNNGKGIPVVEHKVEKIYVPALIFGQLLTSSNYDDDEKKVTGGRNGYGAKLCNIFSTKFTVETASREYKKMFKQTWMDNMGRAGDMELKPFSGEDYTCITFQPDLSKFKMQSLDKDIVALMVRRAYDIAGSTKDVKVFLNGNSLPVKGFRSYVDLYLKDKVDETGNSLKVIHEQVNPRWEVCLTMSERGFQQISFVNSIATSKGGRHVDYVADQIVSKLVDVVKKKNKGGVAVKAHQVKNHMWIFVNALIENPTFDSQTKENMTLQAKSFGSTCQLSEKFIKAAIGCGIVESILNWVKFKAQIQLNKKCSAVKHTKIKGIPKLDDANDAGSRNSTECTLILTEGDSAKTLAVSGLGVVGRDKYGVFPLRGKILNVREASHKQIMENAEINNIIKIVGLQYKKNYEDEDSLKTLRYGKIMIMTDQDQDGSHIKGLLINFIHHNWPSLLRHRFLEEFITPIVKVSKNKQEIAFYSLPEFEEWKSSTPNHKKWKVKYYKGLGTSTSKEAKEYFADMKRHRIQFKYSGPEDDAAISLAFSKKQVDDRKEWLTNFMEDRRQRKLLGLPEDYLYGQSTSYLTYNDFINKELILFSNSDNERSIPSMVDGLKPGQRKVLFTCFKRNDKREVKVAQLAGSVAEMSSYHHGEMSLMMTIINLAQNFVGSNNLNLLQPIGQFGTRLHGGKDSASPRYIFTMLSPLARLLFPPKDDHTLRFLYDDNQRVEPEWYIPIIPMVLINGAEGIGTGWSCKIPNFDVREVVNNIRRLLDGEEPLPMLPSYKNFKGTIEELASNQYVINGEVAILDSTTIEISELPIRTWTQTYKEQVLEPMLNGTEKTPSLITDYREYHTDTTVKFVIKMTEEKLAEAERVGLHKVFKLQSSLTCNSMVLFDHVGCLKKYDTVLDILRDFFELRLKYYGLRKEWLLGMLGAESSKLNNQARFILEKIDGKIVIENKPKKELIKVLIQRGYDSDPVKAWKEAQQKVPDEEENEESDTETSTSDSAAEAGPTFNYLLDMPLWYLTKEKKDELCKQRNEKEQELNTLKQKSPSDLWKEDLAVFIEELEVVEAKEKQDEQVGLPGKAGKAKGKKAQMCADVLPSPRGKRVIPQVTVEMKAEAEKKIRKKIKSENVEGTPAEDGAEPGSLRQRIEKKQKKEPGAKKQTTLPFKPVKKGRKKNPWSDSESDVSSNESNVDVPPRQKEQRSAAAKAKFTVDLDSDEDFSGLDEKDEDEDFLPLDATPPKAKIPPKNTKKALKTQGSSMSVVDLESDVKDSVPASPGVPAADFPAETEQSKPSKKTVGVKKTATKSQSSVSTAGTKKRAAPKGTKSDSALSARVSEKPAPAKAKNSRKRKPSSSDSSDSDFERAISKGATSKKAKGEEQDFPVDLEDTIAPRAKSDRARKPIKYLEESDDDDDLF
How it was run: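 Topoisomerase II purified from P388 cells. One unit relaxes 0.125 µg supercoiled pBR322 DNA, incubated with or without inhibitor at 30 °C for 1 h in 50 mM Tris-HCl pH 8.0, 100 mM KCl, 10 mM MgCl2, 0.5 mM DTT, 1 mM ATP and 30 µg/ml BSA. Products run on 0.7% agarose in TBE, stained with ethidium bromide and imaged under UV.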

[30] = molecular target: T1, DNA topoisomerase 1 (Homo sapiens) (UniProt P11387); experiment: Inhibition of topoisomerase 1 relative to etoposide
T1 sequence (whole entry): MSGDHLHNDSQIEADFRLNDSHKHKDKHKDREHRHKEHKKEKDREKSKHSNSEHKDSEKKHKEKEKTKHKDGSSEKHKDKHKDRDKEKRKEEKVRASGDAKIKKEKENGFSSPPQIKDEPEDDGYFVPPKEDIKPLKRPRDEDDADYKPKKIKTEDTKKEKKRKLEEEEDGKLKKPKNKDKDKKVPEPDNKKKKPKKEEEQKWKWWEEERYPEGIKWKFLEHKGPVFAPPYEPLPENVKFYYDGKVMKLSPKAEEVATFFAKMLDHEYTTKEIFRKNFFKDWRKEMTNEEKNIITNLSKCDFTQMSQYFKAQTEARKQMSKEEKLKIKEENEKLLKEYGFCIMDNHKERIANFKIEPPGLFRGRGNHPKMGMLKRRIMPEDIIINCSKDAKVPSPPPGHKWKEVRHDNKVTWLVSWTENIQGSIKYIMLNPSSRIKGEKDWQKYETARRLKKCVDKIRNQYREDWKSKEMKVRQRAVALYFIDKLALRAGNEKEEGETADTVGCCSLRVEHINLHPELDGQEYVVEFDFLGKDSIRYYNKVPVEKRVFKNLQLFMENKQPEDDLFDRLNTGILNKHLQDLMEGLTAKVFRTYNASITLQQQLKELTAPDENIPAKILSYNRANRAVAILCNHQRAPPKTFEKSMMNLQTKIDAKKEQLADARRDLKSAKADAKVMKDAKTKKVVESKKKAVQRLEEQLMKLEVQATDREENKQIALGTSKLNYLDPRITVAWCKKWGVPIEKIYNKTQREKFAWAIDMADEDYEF

[31] = system: Aspergillus fumigatus; experiment: Antimicrobial activity against Aspergillus fumigatus at 5 ug/mL by agar diffusion method; assay type: functional; conditions: read-out: IZ
[32] = system: Aspergillus fumigatus; experiment: Antimicrobial activity against Aspergillus fumigatus by agar diffusion method; assay type: functional
How it was run: (§1)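 Agar diffusion on plates against bacteria and fungi. MIC taken as the lowest concentration giving no visible growth on the plate.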

[33] = system: Syncephalastrum racemosum; experiment: Antimicrobial activity against Syncephalastrum racemosum by agar diffusion method; assay type: functional; how it was run: as §1
[34] = system: Candida albicans; experiment: Antimicrobial activity against Candida albicans by agar diffusion method; assay type: functional; how it was run: as §1
[35] = system: Staphylococcus aureus; experiment: Antimicrobial activity against Staphylococcus aureus by agar diffusion method; assay type: functional; how it was run: as §1
[36] = system: Bacillus subtilis; experiment: Antimicrobial activity against Bacillus subtilis by agar diffusion method; assay type: functional; how it was run: as §1

SMILES	zone of inhibition at 5 µg/mL [1] [mm]	zone of inhibition at 5 µg/mL [2] [mm]	zone of inhibition at 5 µg/mL [3] [mm]	zone of inhibition at 5 µg/mL [4] [mm]	zone of inhibition at 5 µg/mL [5] [mm]	zone of inhibition at 5 µg/mL [6] [mm]	zone of inhibition at 5 µg/mL [7] [mm]	zone of inhibition at 2.5 µg/mL [8] [mm]	zone of inhibition at 2.5 µg/mL [9] [mm]	zone of inhibition at 2.5 µg/mL [10] [mm]	zone of inhibition at 2.5 µg/mL [11] [mm]	zone of inhibition at 2.5 µg/mL [12] [mm]	zone of inhibition at 2.5 µg/mL [13] [mm]	zone of inhibition at 2.5 µg/mL [14] [mm]	zone of inhibition at 2.5 µg/mL [15] [mm]	zone of inhibition at 1.25 µg/mL [16] [mm]	zone of inhibition at 1.25 µg/mL [17] [mm]	zone of inhibition at 1.25 µg/mL [18] [mm]	zone of inhibition at 1.25 µg/mL [19] [mm]	zone of inhibition at 1.25 µg/mL [20] [mm]	also measured
O=C1/C(=N/Nc2cccc(Cl)c2)CCCc2ccccc21	0	16	15	12	0	17	9	8	0	9	11	9	0	10	0	6	0	6	7	5	zone of inhibition at 1.25 µg/mL [21]: 0 mm; zone of inhibition at 1.25 µg/mL [22]: 7 mm; zone of inhibition at 1.25 µg/mL [23]: 0 mm; MIC [24]: 1 µg/mL (≈ 3.35 µM); MIC [25]: 6 µg/mL (≈ 20.1 µM); Activity [26]: 84.1%; IC50 [27]: 54.1 µM; Activity [28]: Active; Ratio [29]: 5; Ratio [30]: 4.9; zone of inhibition at 5 µg/mL [31]: 14 mm
Cc1ccc(N/N=C2\CCCc3ccccc3C2=O)cc1	0	18	14	12	0	16	7	13	0	12	6	8	0	6	0	9	0	7	2	5	zone of inhibition at 1.25 µg/mL [21]: 0 mm; zone of inhibition at 1.25 µg/mL [22]: 4 mm; zone of inhibition at 1.25 µg/mL [23]: 0 mm; MIC [32]: 0.313 µg/mL (≈ 1.12 µM); MIC [33]: 0.625 µg/mL (≈ 2.25 µM); MIC [34]: 1.25 µg/mL (≈ 4.49 µM); MIC [35]: 0.625 µg/mL (≈ 2.25 µM); MIC [36]: 0.625 µg/mL (≈ 2.25 µM); MIC [24]: 1.14 µg/mL (≈ 4.1 µM); MIC [25]: 7.06 µg/mL (≈ 25.4 µM); Activity [26]: 80.1%; IC50 [27]: 56.3 µM; Activity [28]: Active; Ratio [29]: 4.27; Ratio [30]: 4.2; zone of inhibition at 5 µg/mL [31]: 22 mm
O=C1/C(=N/Nc2cccc([N+](=O)[O-])c2)CCCc2ccccc21	0	19	15	10	0	19	12	11	0	12	8	6	0	13	5	8	0	9	5	0	zone of inhibition at 1.25 µg/mL [21]: 0 mm; zone of inhibition at 1.25 µg/mL [22]: 8 mm; zone of inhibition at 1.25 µg/mL [23]: 0 mm; MIC [24]: 1.04 µg/mL (≈ 3.37 µM); MIC [25]: 6.11 µg/mL (≈ 19.8 µM); Activity [26]: 81.1%; IC50 [27]: 56 µM; Activity [28]: Active; Ratio [29]: 4.53; Ratio [30]: 4.5; zone of inhibition at 5 µg/mL [31]: 20 mm
